Compound activity from PubChem BioAssay.
Compounds with a hit are over-represented: about 4% of the library has one in this group of screens.
SENP1 FRET inh: blocks the human SENP1 SUMO protease catalytic domain | recombinant SENP1 catalytic domain, CyPet-SUMO1-YPet FRET cleavage | inhibition, % at 10 µM | 0.21% of 360,000 active | AID 624204;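 active = inhibition at least 30% at 10 µM, raw YFP signal under a set limit, fluorescence ratio 0.5 to 1.5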;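 also: 0% = enzyme with DMSO and 100% = no enzyme wells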
Target sequence (Q9P0U3 419-644 limits assumed): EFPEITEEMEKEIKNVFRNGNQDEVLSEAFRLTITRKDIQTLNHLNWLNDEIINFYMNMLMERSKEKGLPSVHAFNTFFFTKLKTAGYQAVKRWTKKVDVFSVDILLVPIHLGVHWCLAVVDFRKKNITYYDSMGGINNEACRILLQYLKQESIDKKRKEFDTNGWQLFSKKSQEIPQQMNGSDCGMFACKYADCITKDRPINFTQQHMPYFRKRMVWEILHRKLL
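Assay system – human recombinant His6-tagged SENP1 catalytic domain enzyme · Input – SENP1 enzyme, 20 pM final · Buffer or medium – Tris pH 8 buffer plus EDTA, NaCl, BME, BSA, NP40, catalase · Schedule – 50 min reaction at room temperature · Technique – FRET read of cyan and yellow fluorescence · Control set – no-enzyme wells low, DMSO-plus-enzyme wells high control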
NR3A LBD binder: NR3A (human) ligand-binding domain modulation; AID 1259313; NR3A LBD differential scanning fluorimetry, Tm shift; 0% = protein alone, 100% = glycine-bound protein; Tm shift relative to glycine control, % at 25 µM; 2.5% of 340,000 active;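 active = melting temperature shift of at least 10% of the positive control shift, at one fixed dose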
H9c2 protect: myocardial damage modulation in H9c2 cells; protection from H2O2 cell death, % at 20 µM; 0.63% of 360,000 active; H9c2 cardiomyocytes, H2O2 injury protection, ATPLite, 2 h;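 active = compounds giving at least 50% protection of heart cells from peroxide-induced death in the single-dose screen, raw or plate-pattern-corrected value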;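 also: 0% = DMSO wells with peroxide and 100% = DMSO wells without peroxide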
hiPSC survival: enhancers of human iPSC single-cell survival; hiPSC single-cell survival, ATPlite luminescence; 100% = ROCK inhibitor wells, 0% = DMSO; survival enhancement, % at 20 µM; 0.044% of 360,000 active; in the data active = survival enhancement above about 18%;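 also: cells exposed to compounds for 16 hours before the ATP read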
Arr AP2 block: inhibitors of human beta-arrestin and AP2 interaction. FITC-arrestin peptide / GST-AP2 beads, flow cytometry; AP2 beta2 appendage carries R879A mutation. inhibition, % at 10 µM. 0.31% of 340,000 active. AID 504490;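 active = inhibition above a set limit, near 3 SD of compounds lacking own fluorescence, cut at about 54% in these data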;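 also: plate controls were DMSO wells for no effect and 5 µM unlabelled arrestin peptide for full effect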
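Material – AP2 appendage R879A on GSH beads · Buffer or medium – PBS with 0.05% Tween 20 and 0.1% BSA · Probe or stimulus – fluorescein-tagged arrestin peptide at 50 nM final · Incubation – compound with beads 12 min RT, then probe 1 h RT · Detection – high-throughput flow cytometry of beads, ex 488, em 535 nm · Evaluation – percent response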
FAS-TE inh: blocks the thioesterase domain of human fatty acid synthase | recombinant FAS-TE, OMFH fluorogenic substrate, fluorescence endpoint | 0.67% of 360,000 active | AID 602261 | P49327 | inhibition, % at 15 µM;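 active = compounds whose normalised, plate-corrected inhibition of enzyme fluorescence in the single-dose primary screen is 50% or more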;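 also: 0% = DMSO with enzyme and 100% = substrate without enzyme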
The depositor's hits bear a star; · = no result given.

SMILES	SENP1 FRET inh	NR3A LBD binder	H9c2 protect	hiPSC survival	Arr AP2 block	FAS-TE inh
N#C/C(=C\c1ccc(OCc2ccccc2)cc1)C(N)=O	0	12*	-5	3	13	7
O=C(Nc1ccc(Cl)cc1)c1ccco1	-2	-30	5	0	-9	-3
CCCC(=O)Oc1ccc2c(C)cc(=O)oc2c1	-133	-1	42	1	8	3
CCOC(=O)[C@]12CCCC=C1N(Cc1ccco1)C(=O)[C@H](CC(=O)NCc1cccs1)C2	0	·	·	-1	·	-2
CC(=O)c1ccc(NC(=O)CCCN2C(=O)/C(=C/C(C)=C/c3ccccc3)SC2=S)cc1	-6	2	-2	-1	9	13
CCOC(=O)c1cccc(P(C)(C)=O)c1	2	22*	1	0	-9	-6
N#Cc1ccc(Nc2nc(-c3ccc(O)cc3O)cs2)cc1C(F)(F)F	-15	23*	0	0	2	61*
CN(Cc1cn(Cc2cccc(C(F)(F)F)c2)nn1)C1CN(Cc2cn(Cc3cccc(C(F)(F)F)c3)nn2)S(=O)(=O)C1 (stereo not drawn)	-2	·	·	1	·	6
O=C(Nc1ccc2c(c1)OCO2)c1csc([C@@H]2O[C@H](CO)[C@H](O)[C@H](O)[C@H]2O)n1	3	·	3	3	·	-5
CC(=O)Nc1ccc(NC(=O)c2cc(=O)c3ccc(C)cc3o2)cc1	1	-2	5	2	3	-4
COc1ccc(Cl)cc1NC(=S)NCCc1c[nH]c2ccccc12	0	29*	-7	-4	1	26
Cc1cccc(N2C(=O)c3cccc4c(N)ccc(c34)C2=O)c1	-26	-7	7	-1	-4	-140
NC(=S)N/N=C/c1c(O)c(Br)cc2oc3c(c12)CCCC3	-1	10*	34	0	10	4
N#Cc1cc(-c2ccccc2)nc(N2CCNCC2)n1	-2	11*	2	0	12	-8
CCOc1cccc(C=Nc2cc(C)cc(C)c2O)c1O	6	0	93*	2	8	1
Cc1ccc(C(O)P(=O)(OC2CCCCC2)OC2CCCCC2)cc1 (stereo not drawn)	4	2	-7	1	-4	-2
COc1ccc(-c2cnc3c(NC(C)=O)cc(-c4cccc(NS(C)(=O)=O)c4)cn23)cc1OC	1	·	47	-2	·	2
COc1ccc(S(=O)(=O)N2CCCC2CNC(=O)C(=O)Nc2ccc(F)cc2)cc1 (stereo not drawn)	0	11*	0	1	-6	6
CC(C)(C)OC(=O)NCCC(=O)N/N=C/c1cccc2cccnc12	1	0	17	0	12	-4
O=C(Nc1cccc(NC(=O)c2cc([N+](=O)[O-])ccc2Cl)n1)c1cc([N+](=O)[O-])ccc1Cl	2	1	-8	-1	-7	57*
COc1ccc(NC(=O)c2cc(-c3cc(F)ccc3OC)n[nH]2)cn1	0	·	5	-3	·	8
COc1ccc(C(=O)OCC(=O)N2CCc3ccccc3C2)cc1OC	-3	-1	-2	4	-5	-6
CC1(C(=O)Nc2cccc(C#N)c2)CCN1C(=O)C1(c2ccccc2)CC1 (stereo not drawn)	-2	·	3	4	·	13
O=C1C[C@@H]2C(=O)N(c3ccccc3)C(=O)[C@@H]2[C@@H]2CN(S(=O)(=O)c3ccccc3)[C@@H](c3ccccc3)[C@H]12	-37	·	2	3	·	2
CCCC(=O)Nc1ccc(C(=O)Nc2cc(C(F)(F)F)ccc2Cl)cc1	-2	-1	-15	-2	7	-3
SMILES	SENP1 FRET inh	NR3A LBD binder	H9c2 protect	hiPSC survival	Arr AP2 block	FAS-TE inh
CN(C(=O)CSc1nc2ccccc2n1CCc1ccccc1)C1CCS(=O)(=O)C1 (stereo not drawn)	0	14*	7	-1	-7	5
O=C1C=C(c2ccc3cc[nH]c3c2)C[C@@H](c2ccc3c(c2)OCO3)C1	-15	21*	-2	0	-3	18
CC(/C=C/c1ccccc1F)=N\NC(=O)c1cccc(F)c1	0	22*	24	0	8	-3
CC(=O)Nc1ccc(OCc2cccc([N+](=O)[O-])c2)cc1	1	-1	0	-2	15	1
CC(C)(C)n1nnnc1C(c1cc2ccccc2o1)N1CCOCC1 (stereo not drawn)	4	·	·	0	·	-7
Cc1sc2nc(SCC(=O)N3CCCC3)[nH]c(=O)c2c1C	0	0	80*	0	8	-5
Cc1ccc(NC(=O)c2ccc(-c3cc(Cl)ccc3Cl)o2)c(C)c1	2	·	-30	1	·	21
O=S1(=O)N[C@@H](Cc2ccccc2)COc2cc(N3CCC[C@H]3CO)ccc21	-7	·	·	0	·	-12
O=C(Nc1ccccc1)N1C(=O)C2(OCCO2)c2ccccc21	-1	13*	-4	-1	2	-8
O=C(N/N=C/c1cccc(C(F)(F)F)c1)c1cc2c(s1)-c1ccccc1CC2	0	14*	-7	0	-11	16
COCCOC(=O)N/C=C\c1nc2ccccc2c(=O)[nH]1	-8	1	65*	-1	11	-13
COc1ccc(N(CC(=O)N2CCN(c3ccccc3)CC2)S(=O)(=O)c2ccccc2)cc1	4	·	-1	6	·	15
N#C/C(=C\c1ccc(Sc2ccc(Cl)cc2)o1)c1nc2ccccc2[nH]1	-25	15*	-20	1	4	10
CCOC(=O)c1c(C)[nH]c(C(=O)COC(=O)/C=C/c2ccc(OC(F)F)cc2)c1C	1	13*	2	0	-1	-7
COc1ccc(NC(=S)Nc2ccc3nsnc3c2)cc1	-28	24*	-8	-3	37	1
CCOC(=O)C1=CCN(S(=O)(=O)c2ccc(C)cc2)C1c1cccc(C)c1 (stereo not drawn)	0	·	-4	0	·	13
CCOC(=O)[C@]12CCC=C1N(CCC1=CCCCC1)C(=O)[C@H](CC(=O)N1CCOCC1)C2	1	·	·	-1	·	-12
COc1ccc(C)cc1N(C(=O)c1ccccc1)c1nc2ccccc2s1	2	1	-2	2	1	19
CC(=O)c1cccc(-c2cnc3c(NC=O)cc(-c4ccccc4F)cn23)c1	0	·	59*	2	·	29
Cc1ccc2nc(NC(=O)CCNS(=O)(=O)c3ccc(Br)s3)sc2c1	-2	11*	-8	-3	-5	17
Cc1nc2n(c(=O)c1CCN1CCC(c3noc4cc(F)ccc34)CC1)CCCC2	0	10*	-9	1	16	-1
Clc1nc(Nc2ccccc2)nc(Nc2ccccc2)n1	3	18*	-6	2	11	19
O=C(Nc1cccc(Cl)c1)O/N=C\c1ccncc1	2	-1	2	-2	-6	-4
